{"source": "ChEMBL document CHEMBL3351274", "about": "“Sensitization of tumor necrosis factor-related apoptosis-inducing ligand (TRAIL)-resistant primary prostate cancer cells by isoegomaketone from Perilla frutescens” (J Nat Prod, 2014)", "key": {"[1]": {"assay": "Induction of apoptosis in human RC-58T/h/SA#4 cells assessed as Bax activation at 20 uM after 24 hrs by immunoblotting analysis relative to untreated control", "assay_type": "functional", "how_it_was_run": "(§1)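 Cells grown in DMEM/10% FBS at 37 °C, 5% CO2, then treated 24 h with compound (20 μM) with or without TRAIL (100 ng/mL). Whole lysates were used for Bax and Bcl-2. Cytosolic and mitochondrial fractions were prepared with a mitochondria isolation kit for AIF and cytochrome c. Blotting used 10 μg protein/lane, 12% SDS-PAGE, nitrocellulose, overnight primary antibody at 4 °C and ECL detection.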"}, "[2]": {"assay": "Induction of apoptosis in human RC-58T/h/SA#4 cells assessed as Bcl-2 activation at 20 uM after 24 hrs by immunoblotting analysis relative to untreated control", "assay_type": "functional", "how_it_was_run": "as §1"}, "[3]": {"assay": "Sensitization of TRAIL-induced apoptosis in human RC-58T/h/SA#4 cells assessed as AIF level in cytosol at 20 uM after 24 hrs by immunoblotting analysis relative to untreated control", "assay_type": "functional", "how_it_was_run": "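Cells given 20 μM compound and/or 100 ng/mL TRAIL for 24 h. Mitochondrial and cytosolic fractions prepared with a mitochondria isolation kit. Fractions resolved by 12% SDS-PAGE at 10 μg/lane and immunoblotted with anti-cytochrome c or anti-AIF overnight at 4 °C, then HRP secondary and ECL detection.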"}, "[4]": {"assay": "Induction of apoptosis in human RC-58T/h/SA#4 cells assessed as DR5 expression at 2.5 uM after 24 hrs by immunoblotting analysis relative to untreated control", "assay_type": "functional"}, "[5]": {"assay": "Induction of apoptosis in human RC-58T/h/SA#4 cells assessed as DR4 expression at 20 uM after 3 hrs by immunoblotting analysis relative to untreated control", "assay_type": "functional"}, "[6]": {"assay": "Sensitization of TRAIL-induced apoptosis in human RC-58T/h/SA#4 cells assessed as procaspase-9 activation at 20 uM after 24 hrs by immunoblotting analysis in presence of Dr5 Fc chimera relative to untreated control", "assay_type": "functional", "how_it_was_run": "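Cells pretreated 2 h with 100 ng/mL DR5 Fc chimera, then given 20 μM compound and/or 100 ng/mL TRAIL for 24 h. Total lysates immunoblotted (12% SDS-PAGE, nitrocellulose) for caspase-3, -8, -9 and PARP cleavage, with HRP secondary and ECL detection.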"}, "[7]": {"assay": "Induction of apoptosis in human RC-58T/h/SA#4 cells assessed as p53 expression at 20 uM after 24 hrs by immunoblotting analysis relative to untreated control", "assay_type": "functional", "how_it_was_run": "(§2)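 RC-58T/h/SA#4 cells seeded at 5 × 10^4 cells/mL and cultured 24 h, then given compound across a concentration series or at fixed dose over a time course. Lysates were quantified by BCA. 10 μg protein/lane run on 12% SDS-PAGE and transferred to nitrocellulose. Blots probed for p53, CHOP and β-actin with HRP secondary and ECL.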"}, "[8]": {"assay": "Induction of apoptosis in human RC-58T/h/SA#4 cells assessed as CHOP expression at 10 uM after 24 hrs by immunoblotting analysis relative to untreated control", "assay_type": "functional", "how_it_was_run": "as §2"}, "[9]": {"assay": "Induction of apoptosis in human RC-58T/h/SA#4 cells assessed as CHOP expression at 20 uM after 24 hrs by immunoblotting analysis relative to untreated control", "assay_type": "functional", "how_it_was_run": "as §2"}, "Homo sapiens": {"organism": "Homo sapiens", "assay": "Induction of apoptosis in human RC-58T/h/SA#4 cells at 20 uM after 24 hrs by annexin-V/propidium iodide staining-based flow cytometry relative to control", "assay_type": "functional, cell-based", "how_it_was_run": "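RC-58T/h/SA#4 cells seeded at 1 × 10^5 cells/mL in 6-well plates and given 20 μM compound and/or 100 ng/mL TRAIL for 24 h. Cells washed in ice-cold PBS, labelled with annexin V Alexa Fluor 488 for 30 min at 4 °C in the dark, then with PI. Annexin V-positive fraction counted by flow cytometry; three independent experiments, means ± SD, Student's t-test.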"}}, "note": "The source made the active and inactive calls. No cut-off for these calls is given here.", "data": [{"molecule": "CC(C)/C=C/C(=O)c1ccoc1", "values": [{"measurement": "Ratio", "setting": "[1]", "result": 1.5}, {"measurement": "Ratio", "setting": "[2]", "result": 0.7}, {"measurement": "Ratio", "setting": "[3]", "result": 1.2}, {"measurement": "Ratio", "setting": "[4]", "result": 1}, {"measurement": "Ratio", "setting": "[5]", "result": 1.2}, {"measurement": "Ratio", "setting": "[6]", "result": 1.1}, {"measurement": "Ratio", "setting": "[7]", "result": 2.3}, {"measurement": "Ratio", "setting": "[8]", "result": 1.4}, {"measurement": "Ratio", "setting": "[9]", "result": 1.8}, {"measurement": "Activity", "setting": "Homo sapiens", "result": "Active"}]}]}
